Read-outs that look alike come from different tables or passages of the source. Marks after values point to notes of the source that are not given here.
What was measured:
[1] = Metabolite profiling of monkey plasma, urine and feces by radio-HPLC; type: in vivo, Cynomolgus monkey (Macaca fascicularis); conditions: Cynomolgus monkey, i.v.
Method in brief: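 Monkey samples after i.v. [14C]-test compound, 2.0 mg/kg. Plasma at 0.1–8 h was extracted twice with ethanol and centrifuged, and extracts went to LSC and radio-HPLC. Precipitates were combusted for total radioactivity. Urine (0–8 h, 8–24 h, then 24-h intervals to 120 h) was evaporated and reconstituted in mobile phase. Feces were processed as for mouse. Isocratic acetonitrile/ammonium acetate pH 4 on RP8e, UV 230 nm with radiodetection.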

[2] = Excretion of total radioactivity in mouse; type: in vivo, mouse (NMRI)
Method in brief: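 Male and female NMRI mice got an i.v. bolus of [14C]-test compound, 2.5 mg/kg. Urine and feces were collected 0–8 h, 8–24 h, then every 24 h to 120 h. Urine from timed pooled samples (n = 3) was counted by LSC. Feces were homogenized in water with carboxymethylcellulose, and 1 g aliquots were dried at 60°C/12 h and combusted. Minced carcasses (0.5 g aliquots) and tail segments were combusted for residual radioactivity.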

[3] = Physicochemical properties
[4] = NADPH-dependent metabolism by mouse liver microsomes; type: in vitro ADME; conditions: mice, 10 and 100 µM, up to 6 h
[5] = test system: sandwich‐cultured human hepatocytes; test: Hepatobiliary disposition in sandwich-cultured human hepatocytes; type: in vitro ADME
Method in brief: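 Sandwich-cultured human hepatocytes from three donor liver preparations, cultured 6 days. [14C]-test compound was applied at 10 and 250 μmol/L, with [3H]-taurocholate as transporter-function control and LDH release as cytotoxicity check. Radioactivity was read by LSC. Accumulation is mean ± SD of triplicate wells. BEI, CLbiliary, intracellular concentration and Cic/Cec were derived.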

[6] = ref Becker et al. 2015, cited from earlier work
[7] = test system: sandwich‐cultured hepatocytes; test: Cytotoxicity test with lactate dehydrogenase; type: cell-based; conditions: 250 μmol/L, up to 24 h
[8] = Plasma pharmacokinetics in Cynomolgus monkey after i.v. bolus; type: in vivo, Cynomolgus monkey (Macaca fascicularis)
Method in brief: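 Female Cynomolgus monkeys (n = 3), single i.v. bolus of [14C]-test compound. Plasma was sampled predose and at 0.1, 0.5, 1.0, 2, 4, 8, 24 and 48 h. Total radioactivity was read by LSC and parent compound by LC/MS/MS. PK parameters came from noncompartmental analysis as in mouse.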

[9] = Excretion of total radioactivity in monkey; type: in vivo, Cynomolgus monkey (Macaca fascicularis)
Method in brief: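 Female Cynomolgus monkeys (n = 3) got a single i.v. bolus of [14C]-test compound, 2.0 mg/kg. Urine and feces were collected 0–8 h, 8–24 h, then in 24-h intervals to 120 h. Both were counted by LSC as in the mouse study, with feces dried and combusted first. Excretion was expressed as % of radioactive dose.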

[10] = 10 μM, donor 1, 20 min, mean ± SD of triplicate wells
[11] = 10 μM, donor 2, 20 min, mean ± SD of triplicate wells
[12] = 10 μM, donor 3, 20 min, mean ± SD of triplicate wells
[13] = 10 μM, mean ± standard error of 3 donors, 20 min
[14] = 250 μM, donor 1, 20 min, mean ± SD of triplicate wells
[15] = 250 μM, donor 2, 20 min, mean ± SD of triplicate wells
[16] = 250 μM, donor 3, 20 min, mean ± SD of triplicate wells
[17] = 250 μM, mean ± standard error of 3 donors, 20 min
[18] = human, male, 0–144 h, n = 5, listed as [^14C]‐cilengitide
[19] = cynomolgus monkey, in vivo, iv, 2 mg/kg
[20] = female, cynomolgus monkey, plasma, iv, 2 mg/kg

## CC(C)[C@H]1C(=O)N[C@@H](CCCN=C(N)N)C(=O)NCC(=O)N[C@@H](CC(=O)O)C(=O)N[C@H](Cc2ccccc2)C(=O)N1C [cilengitide, cyclo‐(Asp‐D‐Phe‐N‐MeVal‐Arg‐Gly)]
[1]
  unchanged drug in plasma, share of total drug‐related material: > 85%
[2]
  extent of renal excretion: 10%
[3]
  solubility: high
[3]; octanol–water
  partition coefficient Po/w: 0.0096
[4]
  metabolism by liver microsomes: poorly metabolized
[5]
  biliary efflux (as determined by BEI and CLbil): negligible
[5]; 10 μM, donor 1, 20 min
  BEI: 2.42%
  CLbiliary: 7.2 mL/day/kg
  Intracellular concentration: 1.70 µM
[5]; [10]
  Cellular accumulation Avg.: 13.7 ± 1.8 pmol/mg
  Total accumulation Avg.: 14.0 ± 1.5 pmol/mg
[5]; 10 μM, donor 2, 20 min
  BEI: 2.30%
  CLbiliary: 5.8 mL/day/kg
  Intracellular concentration: 0.52 µM
[5]; [11]
  Cellular accumulation Avg.: 4.17 ± 0.33 pmol/mg
  Total accumulation Avg.: 4.27 ± 0.46 pmol/mg
[5]; 10 μM, donor 3, 20 min
  BEI: 16.6%
  CLbiliary: 18.7 mL/day/kg
  Intracellular concentration: 0.56 µM
[5]; [12]
  Cellular accumulation Avg.: 4.53 ± 0.38 pmol/mg
  Total accumulation Avg.: 5.44 ± 3.31 pmol/mg
[5]; [13]
  BEI: 7.12 ± 4.76%
  CLbiliary: 10 ± 4.3 mL/day/kg
  Cellular accumulation Avg.: 7.47 ± 3.12 pmol/mg
  Intracellular concentration: 0.926 ± 0.386 µM
  Total accumulation Avg.: 7.90 ± 3.07 pmol/mg
[5]; 250 μM, donor 1, 20 min
  BEI: 20.4%
  CLbiliary: 40.3 mL/day/kg
  Intracellular concentration: 22.7 µM
[5]; [14]
  Cellular accumulation Avg.: 183 ± 27 pmol/mg
  Total accumulation Avg.: 230 ± 28 pmol/mg
[5]; 250 μM, donor 2, 20 min
  BEI: 8.75%
  CLbiliary: 7.2 mL/day/kg
  Intracellular concentration: 10.4 µM
[5]; [15]
  Cellular accumulation Avg.: 84.0 ± 12.1 pmol/mg
  Total accumulation Avg.: 92.1 ± 5.7 pmol/mg
[5]; 250 μM, donor 3, 20 min
  BEI: 15.6%
  CLbiliary: 18.7 mL/day/kg
  Intracellular concentration: 15.2 µM
[5]; [16]
  Cellular accumulation Avg.: 122 ± 14 pmol/mg
  Total accumulation Avg.: 145 ± 5.9 pmol/mg
[5]; [17]
  BEI: 14.9 ± 3.4%
  CLbiliary: 21.6 ± 10 mL/day/kg
  Cellular accumulation Avg.: 130 ± 29 pmol/mg
  Intracellular concentration: 16.1 ± 3.6 µM
  Total accumulation Avg.: 156 ± 3 pmol/mg
[5]; 250 μmol/L, 6 and 24 h
  biotransformation by HPLC analysis of supernatant and cell lysate: no indication for biotransformation
[5]; exposure at 10 μmol/L
  Intracellular concentration: 0.926 ± 0.386 µM
[5]; exposure at 250 μmol/L
  Intracellular concentration: 16.1 ± 3.6 µM
[6]; human volunteers
  dose recovered in urine as unchanged drug: 77.5%
[6]; human, male, 0–24 h, n = 5
  Excretion of radioactivity in feces: ∼9.0 % dose
  Excretion of radioactivity, total: ∼87 % dose
[6]; human, male, 0–144 h, n = 5
  Excretion of radioactivity in feces: 15.5 % dose
  Excretion of radioactivity in urine: 79 % dose
[6]; [18]
  Excretion of radioactivity in feces: 15.5 ^d % dose
  Excretion of radioactivity in urine: 79.0 ^d % dose
[6]; human
  extent of renal excretion: ~ 80%
[6]
  components found in human plasma and urine: parent compound was the only component found
  renal clearance compared with creatinine clearance of each subject: below the creatinine clearance
[7]
  cell toxicity (LDH in cell culture medium): does not cause cell toxicity
[8]; cynomolgus monkey, in vivo
  half-life: 75 min
[8]; cynomolgus monkey, in vivo, Plasma CL, monkey, value used for allometry
  clearance: 4.83 mL/min/kg
[8]; [19]
  AUC: 6460 ng·h/mL
  Vd: 0.35 L/kg
  half-life: 66 min
[8]; [20]
  level at 0.1 h: 7020 ng/mL
  level at 0.5 h: 3400 ng/mL
  level at 8 h: 24.6 ng/mL
[8]; monkey
  clearance as share of hbf: 12%
[9]
  extent of renal excretion: 56%
